# This is one part of a sample in which hits are shown more often than they occur.
# ERp5 block = ERp5 (human) disulfide isomerase inhibition; AID 651711; hit rate 0.05% among 350,000; inhibition, % at 9.99 µM; Q15084; ERp5 insulin aggregation, absorbance 650 nm, 90 min;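 active means mean replicate inhibition above about 25%, with every replicate also reaching it, limit read from the data, passing the limit was not always enough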
# Target sequence (Q15084 whole entry, looked up): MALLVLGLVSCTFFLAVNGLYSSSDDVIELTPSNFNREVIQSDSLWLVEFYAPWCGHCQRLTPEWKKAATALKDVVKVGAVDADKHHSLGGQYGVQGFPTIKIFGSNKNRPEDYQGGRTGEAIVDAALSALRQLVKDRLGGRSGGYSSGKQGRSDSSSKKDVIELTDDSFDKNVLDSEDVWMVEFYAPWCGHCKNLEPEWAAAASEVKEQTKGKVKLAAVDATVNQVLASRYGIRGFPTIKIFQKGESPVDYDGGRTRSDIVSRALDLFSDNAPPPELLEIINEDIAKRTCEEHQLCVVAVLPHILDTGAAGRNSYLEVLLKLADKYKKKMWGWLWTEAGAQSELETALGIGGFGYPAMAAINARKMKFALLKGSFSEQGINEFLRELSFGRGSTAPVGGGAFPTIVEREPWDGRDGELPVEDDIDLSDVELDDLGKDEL
# ERAP1 HTS inh = blocks human ERAP1 aminopeptidase activity; Q9NZ08; inhibition, % at 10.7 µM; AID 652197; hit rate 0.15% among 340,000; recombinant ERAP1, Leu-AMC fluorescence, 60 min;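 active means mean replicate inhibition of at least 30%, or all replicates individually reaching that 30% level; inactive means mean below 30% and not every replicate reaching it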
# S100A4 MyoIIA = inhibitors of human S100A4 binding to myosin IIA peptide; P26447; S100A4/TAMRA-MyoIIA peptide fluorescence polarization; inhibition, % at 10.7 µM; hit rate 0.14% among 360,000;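 active means mean inhibition of at least 70% across replicates, with every replicate also reaching that level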
#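 Material: human S100A4 monomer with TAMRA-labelled myosin IIA peptide; buffer or medium: HEPES pH 7.2 with CaCl2, KCl, NaCl, DTT, Triton; compound dosing: one concentration per compound; schedule: 5 min incubation before reading; benchmarks: neutral control DMSO, positive control TFP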
# PDI turbidity = blocks human protein disulfide isomerase activity; AID 588391; hit rate 0.052% among 350,000; inhibition, % at 10 µM; PDI insulin aggregation turbidity, A650, 90 min;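 active means mean inhibition across replicates of 30% or more, whatever share of single replicates reach that level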
# FGF22 binding = shifts melting point of recombinant human FGF22; Q9HCT0; recombinant FGF22 thermal shift, SYPRO orange fluorescence; percent of sucrose octasulfate shift, DMSO zero; activity (Tm shift, normalised), % at 9.99 µM; hit rate 1.5% among 340,000;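 active means mean Tm shift, scaled 0 neutral to 100 positive control, at about 1.3% or above, every replicate too, limit read from the data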
# Target sequence (Q9HCT0 whole entry, looked up): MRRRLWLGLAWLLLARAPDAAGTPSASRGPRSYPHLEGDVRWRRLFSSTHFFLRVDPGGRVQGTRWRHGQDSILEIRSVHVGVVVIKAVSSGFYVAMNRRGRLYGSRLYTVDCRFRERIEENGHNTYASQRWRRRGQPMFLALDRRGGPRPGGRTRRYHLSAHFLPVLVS
# Numbers stand for hits; - = inactive; . = no result given; ! = a repeat was not active.
SMILES,ERp5 block,ERAP1 HTS inh,S100A4 MyoIIA,PDI turbidity,FGF22 binding
N#Cc1ccccc1NC(=O)CN1CCN(Cc2ccccc2)CC1,-,-,-,-,-
CS(=O)(=O)N1CCN=C1SCc1ccc([N+](=O)[O-])cc1,-,-,-,-,43
C/C=C/c1ccc2c(c1)O[C@H](CN(C)S(=O)(=O)c1ccccc1OC)[C@@H](C)CN([C@H](C)CO)S2(=O)=O,-,-,-,.,-
O=C(c1cc(C2CC2)nn1-c1ccccc1)N1CCN(Cc2ccc(Cl)cc2)CC1,-,-,-,-,-
CC(=O)c1cccc(N2C(=O)Nc3ccccc3N2O)c1,-,-,-,-,43
COc1ccc(NC(=O)Nc2cccc3c2O[C@H](CN(C)Cc2ccc4c(c2)OCO4)[C@@H](C)CN([C@@H](C)CO)C3=O)cc1,-,-,118.5,.,-
CC(C)NC(=O)Nc1ccc2c(c1)C(=O)N([C@@H](C)CO)C[C@H](C)[C@@H](CN(C)C(=O)C1CCCCC1)OCCCC[C@@H](C)O2,-,-,-,.,-
Cc1ccc(N(C)C(=O)N2CCN(c3ccccn3)CC2)cc1,-,-,-,.,-
CN1C=C/C(=C\c2cc[n+](C)c3ccccc23)c2ccccc21,-,80,-,-,-
C/C=C\C=C/C(=O)Nc1cccc(C2=NOC3(C2)C[C@H](C(N)=O)N(C(=O)c2ccc(OC)cc2)C3)c1 (some centres not stated),-,-,-,-,-
CC[n+]1ccc(/C=C2\Sc3ccccc3N2CCCS(=O)(=O)[O-])c2ccccc21,-,-,-,-,-
Cc1cccc(Nc2nnc(SCC(=O)Nc3ccccc3[N+](=O)[O-])s2)c1,.,.,.,-,.
COc1ccc(Cl)cc1C(=O)NNC(=O)CCNC(=O)c1ccccc1,-,-,-,-,44
O=C(NC(=S)Nc1cccc(NC(=O)c2ccccc2)c1)c1cccc([N+](=O)[O-])c1,.,.,.,31.7,.
O=C1c2cccnc2-c2ncccc21,.,.,.,-,.
CC(C)c1ccc(NC(=S)NCc2ccc3c(c2)OCO3)cc1,-,-,-,-,-
COc1ccc(/C=C/C2=CCN(Cc3ccc(OC)cc3)CC2)cc1,-,-,-,-,43
O=C(COC(=O)c1cccs1)NCC1CCCCC1,-,-,-,-,43
CCN1CCN(C(=O)CSc2nc(N)cc(N)n2)CC1,-,-,-,-,44
CCCc1cc(C(=O)OC)c(NC(=O)CCC(=O)O)s1,-,-,-,-,43.2
COc1cccc(=O)c2c(C)n(CC(=O)c3ccccc3)c(C)c12,-,-,-,-,44
COC(=O)C(C)N1C(=O)S/C(=C\c2ccc(-c3ccc(C(=O)O)cc3C)o2)C1=O (configuration not stated),-,57,-,-,-
COc1ccc(S(=O)(=O)N(C)C[C@@H]2Oc3ccc(NC(=O)NC4CCCCC4)cc3CC(=O)N([C@H](C)CO)C[C@H]2C)cc1,-,-,-,.,-
C[C@H]1CN([C@@H](C)CO)C(=O)Cc2cc(NS(=O)(=O)c3cccs3)ccc2O[C@@H]1CN(C)Cc1ccc(C(=O)Nc2ccccc2N)cc1,-,-,-,.,-
COc1ccc(CCN2C(=O)N(c3ccc(OC)cc3)C(=O)C2CC(=O)Nc2ccccc2)cc1 (configuration not stated),-,-,-,-,-
SMILES,ERp5 block,ERAP1 HTS inh,S100A4 MyoIIA,PDI turbidity,FGF22 binding
C/C(=N\NC(=O)c1sccc1C)c1cccnc1,-,-,-,-,-
Cc1ccc(C)c(NC(=O)COC(=O)c2c(-c3ccccc3)noc2C)c1,-,-,-,-,-
Cc1nc2c(cnn2-c2ccccc2)c(=O)n1/N=C/c1ccccc1,-,-,-,-,-
C[C@@H]1CN([C@@H](C)CO)C(=O)CCCn2cc(nn2)CO[C@H]1CN(C)S(=O)(=O)c1ccc(Oc2ccccc2)cc1,-,-,82!,.,-
C/C=C/c1cnc2c(c1)C(=O)N([C@H](C)CO)C[C@@H](C)[C@H](CN(C)C(=O)C1CCCCC1)O2,-,-,-,.,-
O=C(c1cc([N+](=O)[O-])ccc1N1CCOCC1)N1CCN(c2ccc([N+](=O)[O-])cc2)CC1,-,-,-,36,.
CSc1ccccc1C(=O)C1CCCN(Cc2c(C)n(C)n(-c3ccccc3)c2=O)C1 (configuration not stated),-,-,-,-,-
Clc1ccc(OCCN2CCOCC2)cc1,-,-,-,-,-
CC(C)(C)NC(=O)COC(=O)c1ccc(Cl)nc1,-,-,-,-,43
O=C1C=CC2(C=C1)O[C@H](Cc1ccccc1)[C@@H](Cc1ccccc1)O2,-,-,-,44,-
CSc1ccc(CN(C)C(=O)c2cc3ccccc3o2)cc1,-,-,-,-,-
C/C=C/c1ccc2c(c1)O[C@H](CN(C)Cc1cncnc1)[C@H](C)CN([C@@H](C)CO)S2(=O)=O,29,-,-,.,-
CN(Cc1ccccc1)C(=O)c1ncn(C)c1C(=O)N(C)Cc1ccccc1,-,30.8,-,-,-
CCOC(=O)[C@]12CCCC=C1N(Cc1ccc(Cl)cc1Cl)C(=O)[C@H](CC(=O)NCc1cccc(C(F)(F)F)c1)C2,-,-,-,.,-
COc1ccc(C(=O)NNC(=O)CSc2nnc(C)n2CC2CCCO2)cc1 (configuration not stated),-,-,-,-,44
O=S(=O)(CCN1CCCCC1)CCS(=O)(=O)CCN1CCCCC1,-,-,-,-,44
Cc1nn(CC(=O)c2cccc(Cl)c2)c(C)c1[N+](=O)[O-],-,-,-,-,43
O=C1CCN(CCCN2CCC(=O)NC2=S)C(=S)N1,-,-,-,-,44
COc1ccc(Cl)cc1C(=O)NNC(=O)CSc1nncn1C,-,-,-,-,43
O=C(Nc1cc(S(=O)(=O)N2CCOCC2)ccc1Cl)c1ccncc1,-,-,-,-,-
Cc1cc(N2CCCCC2)nc(N2CCOCC2)n1,.,.,.,-,.
Cc1ccc(NS(=O)(=O)c2ccc(C(=O)OCC(=O)Nc3cc(C)on3)cc2)cc1,-,-,-,-,43
O=C(CN1CCOCC1)N1CCCCN2[C@H](C1)[C@H](c1ccc(C#Cc3ccccc3)cc1)[C@@H]2CO,-,-,-,.,-
CCCc1cn(CC[C@@H]2CC[C@H](NC(=O)C3CCCC3)[C@H](CO)O2)nn1,-,-,116,.,-
COc1cccc2c1OCC(C(=O)O)C2 (configuration not stated),-,-,-,-,43
CCOC(=O)c1c(O)c(Cl)c(C)[nH]c1=O,-,-,-,-,43
CN(C)CCN1CCN(C2CN(Cc3cn(Cc4ccccc4C(F)(F)F)nn3)S(=O)(=O)C2)CC1 (configuration not stated),-,-,-,.,15
CCN(CC)c1ccc(/C=C/c2ccc3ccc(OC)cc3[n+]2CC)cc1,-,-,100.4,-,-
COc1ccccc1CNC(=O)c1cc(-c2ccc(F)cc2C)n[nH]1,-,-,-,-,-
COc1ccc(-c2nn3c(=O)c(C)nnc3s2)cc1,-,-,-,-,.

# Assay outcomes (PubChem)
